System: healthy Japanese and non-Asian adult male subjects
Experiment: Safety and tolerability assessment
Assay type: in vivo, human
Details: for incidence of TEAEs: 10 mg dose level
Summary of the method: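 Adverse events were assessed daily in all dosed subjects, graded by Rheumatology Common Toxicity Criteria v2.0, with relatedness judged by the investigator. Clinical laboratory samples were taken at screening, admission, days 2, 5, 7 and 13, and at follow-up. Supine vital signs and oral temperature were measured at set times. Physical examination and 12-lead ECG were done at screening and follow-up.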

[1] = Japanese subjects, pooled verinurad (n=24)
[2] = Non-Asian subjects, pooled verinurad (n=6)

## CC(C)(Sc1ccncc1-c1ccc(C#N)c2ccccc12)C(=O)O [verinurad]
[1]
  AE possibly related to study drug, severe severity/life-threatening: 0 n (%) [events]
  Any AE, severe severity/life-threatening: 0 n (%) [events]
  SAEs: 0 n (%) [events]
Japanese subjects
  incidence of TEAEs: 2 n
[2]
  AE possibly related to study drug, moderate severity: 0 n (%) [events]
  AE possibly related to study drug, severe severity/life-threatening: 0 n (%) [events]
  Any AE, severe severity/life-threatening: 0 n (%) [events]
  SAEs: 0 n (%) [events]
  Subjects withdrawn due to AEs: 0 n (%) [events]
All subjects
  serum chemistry, hematology, coagulation, urinalysis parameters: No safety concerns were identified
  vital signs, 12-lead electrocardiograms, physical examinations: No clinically significant findings
All subjects, during the study
  deaths, serious AEs, significant AEs of interest: No deaths, other serious AEs, or other significant AEs of interest were reported
Healthy male Japanese and non-Asian subjects, single and multiple once-daily doses 2.5 to 15 mg
  tolerability: well tolerated
non-Asian subjects
  incidence of TEAEs: 2 n
One subject, 3 days after a single 2.5 mg dose, resolved by day 14
  serum creatinine elevation: 1.5 × baseline
One subject, day 13 following daily dosing with 10 mg, unlikely to be related
  TEAE of moderate severity: moderately severe muscle strain
